Source: paper PMC11303703 (Scientific Reports, 2024)

Columns and labels:
[1] = system: P. falciparum W2; details: read-out: IC50 against P. falciparum W2; cultured malaria parasites; cited from earlier work
[2] = system: falcipain-2; details: read-out: IC50 against falcipain-2; cited from earlier work
[3] = DPPH radical scavenging assay; details: 37 °C, 30 min, 517 nm, n = 3
Procedure, shortened: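 Ethanolic DPPH (300 µM before mixing) was combined with test solution (0.5 mg/mL before mixing) and held at 37 °C for 30 min, then read at 517 nm. % radical scavenging was taken relative to a DMSO control. IC50 is the concentration removing 50% of the initial DPPH, fitted by kinetics software. N-acetyl-L-cysteine standard; 3 replicates.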

[4] = Cytotoxicity assay; assay type: cell-based; details: human, HeLa cells
Procedure, shortened: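 HeLa cells grown in DMEM with 5 mM L-glutamine, 10% FBS and penicillin/streptomycin/fungizone, then exposed to the test agent for 24 h in 96-well plates. A resazurin reagent was added and the resorufin formed by surviving cells was read by fluorescence (Ex 560/Em 590). Triplicate wells; emetine as positive control.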

[5] = system: HIV-1 IN; details: by chelating the active site Mg2+ cofactor; cited from earlier work
[6] = system: T.b. brucei; test: Trypanosoma brucei assay; assay type: cell-based; details: 48 h, read-out: Antitrypanosomal IC50
Procedure, shortened: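 In vitro T. b. brucei cultures in 96-well plates were exposed to the test agent for 48 h; the extract was screened at 25 µg/mL unless otherwise stated. Surviving parasites were counted by adding a resazurin reagent and reading resorufin fluorescence (Ex 560/Em 590). Pentamidine reference; triplicate wells; IC50 from dose-response data.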

[7] = system: Trypanosoma brucei; details: cited from earlier work

## O=C(O)c1c(O)ccc(O)c1O [2,3,6-trihydroxy benzoic acid]
[1]
  IC50: 16.5 ± 0.47 µM
[2]
  IC50: 35.4 ± 22.4 µM

## COC(=O)c1c(O)ccc(O)c1O [2,3,6-trihydroxy methyl benzoate]
[1]
  IC50: 13 ± 1.63 µM
[2]
  IC50: 6.09 ± 0.87 µM

## CC(=O)N[C@@H](CS)C(=O)O [N-acetyl-L-cysteine]
[3]
  Antioxidant IC50: 14.1 ± 0.1 µg/mL

## CC[C@H]1CN2CCc3cc(OC)c(OC)cc3[C@@H]2C[C@@H]1C[C@H]1NCCc2cc(OC)c(OC)cc21 [emetine]
[4]
  IC50 at 24 h: 0.045 ± 0.01 µM

## COC(=O)c1cc(O)c(O)c(O)c1 [methyl gallate, Methyl gallate]
[5]
  HIV-1 IN inhibition: inhibits HIV-1 IN

## N=C(N)c1ccc(OCCCCCOc2ccc(C(=N)N)cc2)cc1 [pentamidine]
[6]
  IC50: 0.000782 ± 6e-06 µM

## epigallocatechin-3-gallate
[7]
  activity against Trypanosoma brucei: active against Trypanosoma brucei
